According to ChEMBL document CHEMBL1143577, “Syntheses and biological activities of rebeccamycin analogues with uncommon sugars” (J Med Chem, 2005):

Assays:
K562 = assay: Inhibitory concentration against […] leukemia cell line in MTS assay; type: functional, cell-based; conditions: Homo sapiens
In short: (§1)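 Cells grown in RPMI 1640 with 10% FBS, 1% nonessential amino acids, penicillin-streptomycin, 37 °C, 5% CO2. Exponentially growing cells were then exposed to a range of compound concentrations for 72 h. MTS (2 mg/mL) plus PMS (25 µM) was added for 3 h, and absorbance was read at 490 nm. IC50 came from dose-response curves of % growth versus untreated control.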

SW-620 = assay: Inhibitory concentration against SW620 colorectal carcinoma cell line in MTS assay; type: functional, cell-based, Homo sapiens; in short: as §1

SMILES | IC50 (K562) | IC50 (SW-620; Homo sapiens, SW-620) | IC50 (SW-620; sw-620)
CC1OC(n2c3ccccc3c3c4c(c5c6ccccc6[nH]c5c32)C(=O)OC4=O)CC(N)C1O (stereo not drawn) | 55 µM | > 100 µM | 
CN1C(=O)c2c(c3c4ccccc4n(C4CC(O)C(O)C(CO)O4)c3c3[nH]c4ccccc4c23)C1=O (stereo not drawn) | 12 µM | 13 µM | 
CC1OC(n2c3ccccc3c3c4c(c5c6ccccc6[nH]c5c32)C(=O)N(N)C4=O)CC(O)C1O (stereo not drawn) | > 100 µM | > 100 µM | 
CN1C(=O)c2c(c3c4ccccc4[nH]c3c3[nH]c4ccccc4c23)C1=O | 40 µM | > 100 µM | 
O=C1c2c(c3c4ccccc4n(C4OC(COCc5ccccc5)C(OCc5ccccc5)C(OCc5ccccc5)C4OCc4ccccc4)c3c3[nH]c4ccccc4c23)C(=O)N1CCCn1ccnc1 (stereo not drawn) | > 50 µM | > 50 µM | 
CN1C(=O)c2c(c3c4ccccc4n(C4OC(CO)C(O)C(O)C4O)c3c3[nH]c4ccccc4c23)C1=O (stereo not drawn) | 3 µM | 5 µM | 
CC1OC(n2c3ccccc3c3c4c(c5c6ccccc6[nH]c5c32)C(=O)OC4=O)CC(NCc2ccccc2)C1O (stereo not drawn) | 53 µM | 76 µM | 
O=C1c2c(c3c4ccccc4n(C4OC(CO)C(O)C(O)C4O)c3c3[nH]c4ccccc4c23)C(=O)N1CCCn1ccnc1 (stereo not drawn) | 4 µM | 2 µM | 
CC1OC(n2c3ccccc3c3c4c(c5c6ccccc6[nH]c5c32)C(=O)N(C)C4=O)CC(NCc2ccccc2)C1O (stereo not drawn) | 34 µM | > 100 µM | 
CC1OC(n2c3ccccc3c3c4c(c5c6ccccc6[nH]c5c32)C(=O)N(C)C4=O)CC(O)C1O (stereo in doubt; 5) | 26 µM | 24 µM | 
CC1OC(n2c3ccccc3c3c4c(c5c6ccccc6[nH]c5c32)C(=O)N(C)C4=O)CC(O)C1O (stereo in doubt; 6) |  |  | 34 µM
CO[C@H]1[C@H](O)[C@@H](O)[C@H](n2c3c(Cl)cccc3c3c4c(c5c6cccc(Cl)c6[nH]c5c32)C(=O)NC4=O)O[C@@H]1CO [REBECCAMYCIN] | 6 µM | 4 µM | 
